What was measured:
[1] = test system: lamin A processing in staurosporine-treated Jurkat T cells; assay: western blot of lamin A processing upon inhibitor treatment; assay type: cell-based, human; details: inhibitor 5 or 25 μM, 2 h preincubation, staurosporine 5 μM, 4 h
Outline: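 Low-passage Jurkat T cells (100000 per 0.5 mL) were pretreated 2 h with inhibitor (5 or 25 μM, 1% DMSO; control 1% DMSO), then given staurosporine 5 μM for 4 or 8 h. Lysates were boiled in SDS/DTT and run on 4–12% Bis-Tris SDS–PAGE, then nitrocellulose, blocked with 2% BSA/TBS-T. Primary antibodies (caspase 3, PARP, caspase 6, lamin A/C; 1:1000, overnight 4 °C) were followed by fluorescent secondaries. Bands were quantified from 700/800 nm scans.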

caspase 6 [2] = biological target: T1, caspase 6 (Homo sapiens, UniProt P55212); assay: kinetic of AIE substrates; assay type: biochemical; details: caspases 3 and 6 at 10 nM or 50 nM, ex 312/em 450 nm, 30 min
T1 sequence (P55212 24-179 limits assumed): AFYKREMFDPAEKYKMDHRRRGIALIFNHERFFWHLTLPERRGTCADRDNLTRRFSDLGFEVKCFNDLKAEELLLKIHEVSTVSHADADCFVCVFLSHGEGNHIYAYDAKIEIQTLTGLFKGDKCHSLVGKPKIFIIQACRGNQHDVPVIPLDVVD
T1 sequence (P55212 194-293 limits assumed): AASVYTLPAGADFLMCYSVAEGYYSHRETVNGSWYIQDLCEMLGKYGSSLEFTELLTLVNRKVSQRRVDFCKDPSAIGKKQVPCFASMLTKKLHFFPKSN
Outline: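 Recombinant human caspases 3 and 6 were active-site titrated with zVAD-fmk and used at 10 or 50 nM. Buffer: 10% w/v sucrose, 20 mM PIPES, 10 mM NaCl, 1 mM EDTA, 10 mM DTT, pH 7.2–7.4. Enzyme was preincubated 15 min, then added to AIE substrates from DMSO at varied final concentrations, 37 °C. Relative hydrolysis rate came from the linear fluorescence segment. At least three replicates, mean ± SD.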

caspase 6 [3] = biological target: T1, caspase 6; assay: kobs/I inhibition parameter of AOMK inhibitors; assay type: biochemical; details: substrate Ac-VEID-ACC 100 μM, 37 °C
Outline: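 Recombinant human caspase 6 was active-site titrated with zVAD-fmk and preactivated 15 min at 37 °C in sucrose/PIPES/NaCl/EDTA/DTT buffer, pH 7.2–7.4. Serial inhibitor dilutions with substrate were pre-equilibrated 15 min at 37 °C, then enzyme was added. ACC fluorescence (ex 355/em 460 nm) was read for 30 min from start under pseudo-first-order conditions. Second-order kobs/I: at least three independent runs, mean ± SD.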

[4] = test system: lamin A processing in staurosporine-treated Jurkat T cells; assay: mass cytometry, anti-lamin A; assay type: cell-based, human; details: inhibitor 5 or 25 μM, 2 h preincubation, staurosporine 5 μM, 4 h
Outline: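 Jurkat T cells (1,000,000 per 0.5 mL) were pretreated 2 h with inhibitor (5 or 25 μM), then given staurosporine 5 μM for 4 h. Cells were fixed in 4% PFA (20 min, 4 °C), Perm-S permeabilised and stained 2 h RT with metal-tagged antibodies (lamin A 142Nd, cleaved PARP 143Nd, caspase 6 159Tb, cleaved caspase 3 172Yb). Ir191/193 DNA stain followed; CyTOF acquisition within 12 h.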

caspase 9 = biological target: T2, caspase 9 (Homo sapiens, UniProt P55211); assay: kobs/I inhibition parameter of AOMK inhibitors; assay type: biochemical; details: substrate Ac-LEHD-ACC 100 μM, 37 °C
T2 sequence (P55211 1-315 limits assumed): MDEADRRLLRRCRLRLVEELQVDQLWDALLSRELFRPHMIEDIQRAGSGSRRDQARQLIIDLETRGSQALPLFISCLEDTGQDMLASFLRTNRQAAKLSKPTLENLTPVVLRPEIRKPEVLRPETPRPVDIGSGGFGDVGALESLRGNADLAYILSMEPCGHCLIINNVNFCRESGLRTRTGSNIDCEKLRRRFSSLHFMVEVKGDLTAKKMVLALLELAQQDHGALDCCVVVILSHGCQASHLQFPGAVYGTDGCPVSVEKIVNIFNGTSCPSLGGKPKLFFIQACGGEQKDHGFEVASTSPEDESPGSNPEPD
T2 sequence (P55211 331-416 limits assumed): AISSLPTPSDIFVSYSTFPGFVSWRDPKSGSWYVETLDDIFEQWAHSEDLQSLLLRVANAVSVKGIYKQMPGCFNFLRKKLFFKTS
Outline: (§1)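 Recombinant human caspases 8, 9 or 10 were active-site titrated with zVAD-fmk and preactivated 15 min at 37 °C. Buffer: sucrose/PIPES/NaCl/EDTA/DTT, pH 7.2–7.4, plus 0.75 M sodium citrate to dimerise. Inhibitor dilutions were mixed with substrate and held 15 min at 37 °C before enzyme addition. Fluorescence (ex 355/em 460 nm) was followed 30 min; pseudo-first-order kobs/I from ≥3 experiments, mean ± SD.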

caspase 10 = biological target: T3, caspase 10 (Homo sapiens, UniProt Q92851); assay: kobs/I inhibition parameter of AOMK inhibitors; assay type: biochemical; details: substrate Ac-LEHD-ACC 100 μM, 37 °C
T3 sequence (Q92851 220-415 limits assumed): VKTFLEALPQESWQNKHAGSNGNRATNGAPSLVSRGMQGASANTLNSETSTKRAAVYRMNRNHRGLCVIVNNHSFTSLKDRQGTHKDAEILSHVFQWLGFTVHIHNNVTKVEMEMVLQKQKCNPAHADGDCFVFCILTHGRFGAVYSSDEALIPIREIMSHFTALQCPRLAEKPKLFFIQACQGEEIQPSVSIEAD
T3 sequence (Q92851 416-521 limits assumed): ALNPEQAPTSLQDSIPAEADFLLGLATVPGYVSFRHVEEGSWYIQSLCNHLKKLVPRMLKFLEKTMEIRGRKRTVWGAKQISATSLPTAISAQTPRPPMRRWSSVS
Outline: as §1

caspase 8 = caspase 8 (Homo sapiens, UniProt Q14790); assay: kobs/I inhibition parameter of AOMK inhibitors; assay type: biochemical; details: substrate Ac-LEHD-ACC 100 μM, 37 °C
Chain of caspase 8 (Q14790 217-374 limits assumed): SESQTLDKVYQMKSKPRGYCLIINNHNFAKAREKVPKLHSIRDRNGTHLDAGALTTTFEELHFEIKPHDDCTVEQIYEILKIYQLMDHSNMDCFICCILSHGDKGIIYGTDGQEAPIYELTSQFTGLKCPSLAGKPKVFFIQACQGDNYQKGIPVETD
Chain of caspase 8 (Q14790 385-479 limits assumed): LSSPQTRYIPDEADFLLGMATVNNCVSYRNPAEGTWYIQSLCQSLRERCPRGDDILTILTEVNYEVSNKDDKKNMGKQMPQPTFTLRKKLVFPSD
Outline: as §1

selectivity for caspase 6 over caspase 3 (AIE substrate hydrolysis) (caspase 6 [2])	potency toward caspase 6 (kobs/I, in words) (caspase 6 [3])	inhibition of apical caspase 9 (in words) (caspase 9)	inhibition of apical caspase 10 (in words) (caspase 10)	inhibition of apical caspase 8 (in words) (caspase 8)	Substance	prevention of lamin A cleavage (western blot) [1]	effect on lamin A processing (mass cytometry) [4]
–	–	–	–	–	Ac-EVEID-AOMK	only partially effective in preventing lamin A cleavage	–
very high selectivity over caspase 3	–	–	–	–	Ac-EVEID-K(T PE )-NH2 [Ac-EVEID-K-TPE]	–	–
–	most potent inhibitors of caspase 6	–	–	–	Ac-EVEhFD-AOMK	only partially effective in preventing lamin A cleavage	–
–	most potent inhibitors of caspase 6	poor inhibitor	poor inhibitor	poor inhibitor	Ac-hFVEID-AOMK	largely prevent lamin A	efficiently block lamin A processing

— paper PMC9977399 (Chemical Science, 2023)
